Test results: ChEMBL document CHEMBL4177580, “New 5-HT1A, 5HT2A and 5HT2C receptor ligands containing a picolinic nucleus: Synthesis, in vitro and in vivo pharmacological evaluation” (Bioorg Med Chem, 2017)
Active and inactive are the calls of the source. The rule behind the calls is not given here.

How the values were obtained:
[1] = system: Mus musculus; assay: Toxicity in Swiss albino mouse assessed as reduction in spontaneous locomotor activity at 60 mg/kg, ip dosed 60 mins before test and measured after 6 mins; assay type: organism-based; settings: in vivo, 0.1 h
In short: (§1)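 Spontaneous locomotion: mice dosed i.p. 60 min before being placed individually in an actometer for 30 min. Distance travelled read at 6 and 30 min. Cages cleaned with 70% ethanol between animals. One-way ANOVA with Dunnett's; mean ± SEM of one experiment.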

[2] = system: Rattus norvegicus; assay: In-vivo 5-HT1A receptor antagonist activity in Wistar rat assessed as reduction in 8-OH-DPAT-stimulated induction of lower lip retraction by measuring lower lip retraction score at 30 mg/kg, ip dosed 15 mins before test (reference value: 2.875 +/- 0.08183)
[3] = system: Mus musculus; assay: Anxiolytic-like activity in Swiss albino mouse assessed as increase in time spent in open arms at 3.75 to 15 mg/kg measured for 5 mins test period by elevated plus maze test; assay type: functional, organism-based
[4] = target: D(1A) dopamine receptor (Homo sapiens, UniProt P21728); assay: Displacement of [3H]SCH-23390 from human recombinant dopamine D1 receptor expressed in CHO cells; assay type: cell-based
[5] = system: Mus musculus; assay: Induction of hypothermia in Swiss albino mouse assessed as reduction in body temperature at 30 mg/kg, ip measured after 30 mins post dose; assay type: functional, organism-based
In short: (§2)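 Normothermic male Swiss mice; rectal thermistor readings over 180 min. Baseline is the mean of readings 60 and 30 min before dosing; readings at 30, 60, 90, 120 min post-injection; Δt = tf − ti. Test compounds i.p. (DMSO/methylcellulose); 8-OH-DPAT (5 mg/kg) and WAY 100635 (0.1 mg/kg) s.c. in water. Two-way ANOVA, Bonferroni.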

[6] = system: Rattus norvegicus; assay: In-vivo 5-HT1A receptor agonist activity in Wistar rat assessed as induction of lower lip retraction by measuring lower lip retraction score at 30 mg/kg, ip dosed 15 mins before test (reference value: 0.0 +/- 0.0)
[7] = system: Mus musculus; assay: Toxicity in Swiss albino mouse assessed as reduction in spontaneous locomotor activity at 7.5 mg/kg, ip dosed 60 mins before test; assay type: organism-based; settings: in vivo, 1 h; in short: as §1
[8] = target: T1, 5-hydroxytryptamine receptor 2C (Rattus norvegicus, UniProt P08909); assay: Displacement of [3H]mesulergine from serotonin 5-HT2C receptor in Sprague-Dawley rat brain cortex homogenates incubated for 15 mins by liquid scintillation spectrometry
T1 sequence (P08909 whole entry): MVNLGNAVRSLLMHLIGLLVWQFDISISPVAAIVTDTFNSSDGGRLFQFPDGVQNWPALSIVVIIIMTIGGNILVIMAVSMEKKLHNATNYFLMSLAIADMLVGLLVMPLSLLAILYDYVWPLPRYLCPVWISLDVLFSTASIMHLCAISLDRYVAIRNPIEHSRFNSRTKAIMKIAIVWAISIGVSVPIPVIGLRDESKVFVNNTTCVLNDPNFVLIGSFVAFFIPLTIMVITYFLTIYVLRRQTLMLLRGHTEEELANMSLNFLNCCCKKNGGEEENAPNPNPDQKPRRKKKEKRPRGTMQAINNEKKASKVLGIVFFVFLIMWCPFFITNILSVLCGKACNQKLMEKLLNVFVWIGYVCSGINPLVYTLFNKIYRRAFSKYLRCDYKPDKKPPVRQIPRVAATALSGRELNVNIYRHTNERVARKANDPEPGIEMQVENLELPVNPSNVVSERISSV

[9] = system: Mus musculus; assay: Induction of hypothermia in Swiss albino mouse assessed as reduction in body temperature at 30 mg/kg, ip measured after 60 mins post dose; assay type: functional, organism-based; in short: as §2
[10] = target: T2, Adrenergic receptor alpha-2 (Rattus norvegicus, UniProt P22086+P19328+P22909); assay: Displacement of [3H]RX 821002 from adrenergic alpha2 receptor in rat cerebral cortex
T2 sequence (P22086 whole entry): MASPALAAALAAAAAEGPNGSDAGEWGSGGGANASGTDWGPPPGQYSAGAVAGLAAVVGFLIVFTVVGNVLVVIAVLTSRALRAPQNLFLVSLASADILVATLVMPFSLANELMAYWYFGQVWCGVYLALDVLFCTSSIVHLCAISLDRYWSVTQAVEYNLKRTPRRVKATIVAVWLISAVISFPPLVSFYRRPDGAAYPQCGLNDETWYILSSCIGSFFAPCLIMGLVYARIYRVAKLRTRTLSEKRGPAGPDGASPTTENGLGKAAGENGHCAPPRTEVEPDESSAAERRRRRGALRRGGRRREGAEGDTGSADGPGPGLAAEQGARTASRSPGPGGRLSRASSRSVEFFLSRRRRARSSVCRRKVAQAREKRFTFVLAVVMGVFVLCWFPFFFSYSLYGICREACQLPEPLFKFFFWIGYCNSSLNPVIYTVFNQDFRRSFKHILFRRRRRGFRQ
T2 sequence (P19328 whole entry): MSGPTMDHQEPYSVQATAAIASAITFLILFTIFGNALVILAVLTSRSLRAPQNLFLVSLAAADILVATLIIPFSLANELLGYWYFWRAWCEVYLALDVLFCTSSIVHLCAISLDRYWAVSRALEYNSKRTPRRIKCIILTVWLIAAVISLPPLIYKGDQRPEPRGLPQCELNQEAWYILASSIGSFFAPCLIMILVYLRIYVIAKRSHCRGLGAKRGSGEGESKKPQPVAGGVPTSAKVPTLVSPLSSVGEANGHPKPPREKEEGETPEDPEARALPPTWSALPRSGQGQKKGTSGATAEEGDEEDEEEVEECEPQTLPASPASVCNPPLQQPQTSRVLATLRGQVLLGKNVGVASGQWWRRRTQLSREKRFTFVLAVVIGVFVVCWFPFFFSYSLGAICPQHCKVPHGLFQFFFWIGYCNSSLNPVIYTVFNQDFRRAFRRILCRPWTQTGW
T2 sequence (P22909 whole entry): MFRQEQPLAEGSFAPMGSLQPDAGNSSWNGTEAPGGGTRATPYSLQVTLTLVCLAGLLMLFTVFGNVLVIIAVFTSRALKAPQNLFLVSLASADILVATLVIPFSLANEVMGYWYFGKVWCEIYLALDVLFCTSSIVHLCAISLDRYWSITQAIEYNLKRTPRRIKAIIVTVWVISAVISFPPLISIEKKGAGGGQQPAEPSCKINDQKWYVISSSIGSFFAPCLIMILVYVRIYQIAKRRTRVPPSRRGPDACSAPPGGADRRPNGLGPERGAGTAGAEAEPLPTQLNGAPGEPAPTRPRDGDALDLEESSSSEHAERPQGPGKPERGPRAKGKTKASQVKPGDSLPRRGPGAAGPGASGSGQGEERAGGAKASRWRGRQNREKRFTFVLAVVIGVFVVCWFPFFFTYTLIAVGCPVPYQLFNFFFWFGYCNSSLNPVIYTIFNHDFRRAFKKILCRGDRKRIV

Chain of D(1A) dopamine receptor (P21728 whole entry): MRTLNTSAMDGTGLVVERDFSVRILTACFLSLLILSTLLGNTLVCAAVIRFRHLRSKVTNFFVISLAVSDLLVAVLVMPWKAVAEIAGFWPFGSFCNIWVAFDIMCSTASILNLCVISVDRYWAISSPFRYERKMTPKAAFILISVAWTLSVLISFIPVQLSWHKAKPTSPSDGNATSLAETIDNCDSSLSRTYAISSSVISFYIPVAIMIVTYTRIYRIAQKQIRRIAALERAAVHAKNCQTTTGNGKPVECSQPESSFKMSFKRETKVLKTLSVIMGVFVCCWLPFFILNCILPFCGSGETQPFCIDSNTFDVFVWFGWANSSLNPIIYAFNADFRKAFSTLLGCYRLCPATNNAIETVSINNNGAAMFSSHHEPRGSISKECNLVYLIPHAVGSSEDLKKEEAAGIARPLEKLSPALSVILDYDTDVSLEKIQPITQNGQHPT

O=C(NCCN1CCN(c2ccc(Cl)c(Cl)c2)CC1)c1ccccn1
Activity [1]: Toxic
Activity_index [2]: 2.3
Activity [3]: Active
Ki [4]: 610 nM
Activity [5]: Active
Activity_index [6]: 0.1429
Activity [7]: Non-Toxic
Ki [8]: > 10000 nM
Activity [9]: Active
Ki [10]: 4200 nM
